Entries after “also recorded” stand apart in the source; their conditions may differ.
How the values were obtained:
[1] = biological target: T1, EsemOR3 (Eriocrania semipurpurella, UniProt A0A2H4NT95); assay: Fluorescent calcium assay, HEK293 cells expressing EsemOrco and EsemOR3; type: cell-based; conditions: for Response of EsemOR3-expressing cells in screening: compounds screened at 30 µM
T1 sequence (A0A2H4NT95 1-441): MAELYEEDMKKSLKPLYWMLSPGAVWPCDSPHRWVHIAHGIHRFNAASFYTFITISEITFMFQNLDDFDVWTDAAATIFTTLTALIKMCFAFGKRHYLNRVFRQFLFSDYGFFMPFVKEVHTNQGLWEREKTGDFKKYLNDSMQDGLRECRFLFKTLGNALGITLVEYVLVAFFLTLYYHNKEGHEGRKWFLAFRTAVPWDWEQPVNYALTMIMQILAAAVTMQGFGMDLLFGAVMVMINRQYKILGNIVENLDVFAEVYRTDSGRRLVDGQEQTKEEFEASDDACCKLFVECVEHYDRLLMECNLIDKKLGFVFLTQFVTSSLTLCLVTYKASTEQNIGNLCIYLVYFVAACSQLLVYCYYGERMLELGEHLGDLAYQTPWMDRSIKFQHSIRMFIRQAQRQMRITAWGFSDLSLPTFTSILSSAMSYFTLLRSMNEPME
T1 sequence (A0A2H4NT96 1-482 partner): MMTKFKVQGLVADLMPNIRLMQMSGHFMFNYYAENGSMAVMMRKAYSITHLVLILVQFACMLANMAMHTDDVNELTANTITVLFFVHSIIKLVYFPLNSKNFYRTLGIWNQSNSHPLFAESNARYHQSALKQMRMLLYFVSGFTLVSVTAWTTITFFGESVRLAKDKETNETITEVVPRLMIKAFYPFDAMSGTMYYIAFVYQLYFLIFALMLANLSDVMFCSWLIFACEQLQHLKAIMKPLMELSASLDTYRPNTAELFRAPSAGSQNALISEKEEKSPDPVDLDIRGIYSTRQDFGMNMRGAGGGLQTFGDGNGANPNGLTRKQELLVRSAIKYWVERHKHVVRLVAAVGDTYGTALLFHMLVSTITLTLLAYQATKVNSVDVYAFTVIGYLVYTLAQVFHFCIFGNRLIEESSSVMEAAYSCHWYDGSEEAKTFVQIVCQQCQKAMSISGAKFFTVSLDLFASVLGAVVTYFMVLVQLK
Procedure, shortened: (§1)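 Inducible TREx HEK293 cells stably carry Myc-tagged Orco plus V5-tagged receptor; non-induced wells serve as control. Cells loaded 30 min RT with 1 µM Fluo4-AM, 0.2% pluronic, in DPBS (Ca2+, Mg2+, 1 mM probenecid, pH 7.1); fluorescence read 1 min after ligand. Screen at 30 µM; dose–response from 150 µM, 1/2 dilutions; Orco agonist 50 µM; 0.5% DMSO vehicle. Triplicate wells, three experiments; EC50 (95% CI) by nonlinear fit.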

[2] = biological target: T2, EsemOR5 (Eriocrania semipurpurella, UniProt A0A2H4NTA6); assay: Fluorescent calcium assay, HEK293 cells expressing EsemOrco and EsemOR5; type: cell-based; conditions: for Response of EsemOR5-expressing cells in screening: compounds screened at 30 µM
T2 sequence (A0A2H4NTA6 1-419): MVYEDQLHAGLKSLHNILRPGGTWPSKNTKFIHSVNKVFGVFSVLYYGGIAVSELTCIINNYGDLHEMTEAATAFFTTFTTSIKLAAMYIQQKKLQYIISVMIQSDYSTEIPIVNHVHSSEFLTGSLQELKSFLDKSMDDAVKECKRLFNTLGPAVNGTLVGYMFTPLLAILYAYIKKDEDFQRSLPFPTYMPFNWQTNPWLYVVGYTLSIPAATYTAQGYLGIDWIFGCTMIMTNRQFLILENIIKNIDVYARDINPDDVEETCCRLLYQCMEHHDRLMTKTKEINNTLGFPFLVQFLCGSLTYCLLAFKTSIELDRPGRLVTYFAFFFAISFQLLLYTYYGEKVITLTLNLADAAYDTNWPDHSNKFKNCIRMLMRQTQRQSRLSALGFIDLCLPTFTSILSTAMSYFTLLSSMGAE
T2 sequence (A0A2H4NT96 1-482 partner): T1 sequence (A0A2H4NT96 1-482 partner)
Procedure, shortened: as §1

[3] = test system: E. semipurpurella males; conditions: cited from earlier work; for Attraction of E. semipurpurella: sex pheromone components, males but not females, ref Larsson etal. 2002; for Effect on male sex pheromone attraction: ref Kozlov etal. 1996
[4] = test system: E. sangii; conditions: ref Kozlov etal. 1996; cited from earlier work
[5] = biological target: T3, EsemOR1 (Eriocrania semipurpurella, UniProt A0A2H4NTA3); assay: Fluorescent calcium assay, HEK293 cells expressing EsemOrco and EsemOR1; type: cell-based
T3 sequence (A0A2H4NTA3 1-412): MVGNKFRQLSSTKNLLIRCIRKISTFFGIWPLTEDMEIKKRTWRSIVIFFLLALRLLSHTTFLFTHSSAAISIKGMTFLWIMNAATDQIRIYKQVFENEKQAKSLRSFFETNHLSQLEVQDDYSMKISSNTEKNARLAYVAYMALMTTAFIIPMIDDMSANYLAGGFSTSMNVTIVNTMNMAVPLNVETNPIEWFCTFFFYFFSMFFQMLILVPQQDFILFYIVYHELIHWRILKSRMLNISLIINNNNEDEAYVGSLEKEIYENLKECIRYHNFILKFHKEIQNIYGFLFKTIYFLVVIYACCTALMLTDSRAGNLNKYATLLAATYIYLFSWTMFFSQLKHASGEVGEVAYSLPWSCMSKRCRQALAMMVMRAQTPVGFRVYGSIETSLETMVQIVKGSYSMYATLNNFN
T3 sequence (A0A2H4NT96 1-482 partner): T1 sequence (A0A2H4NT96 1-482 partner)
Procedure, shortened: as §1

[6] = test system: EsemOR4; assay: Fluorescent calcium assay, HEK293 cells expressing EsemOrco and EsemOR4; type: cell-based, Eriocrania semipurpurella; conditions: EsemOrco + EsemOR4 cell line, 50 μM, induced cells
Procedure, shortened: as §1

[7] = test system: EsemOR6; assay: Fluorescent calcium assay, HEK293 cells expressing EsemOrco and EsemOR6; type: cell-based, Eriocrania semipurpurella; conditions: EsemOrco + EsemOR6 cell line, 50 μM, induced cells
Procedure, shortened: as §1

Row | SMILES | Response of EsemOR3-expressing cells in screening ([1]; induced cells) | Response of EsemOR5-expressing cells in screening ([2]; induced cells) | further results
1 | CCCCCCCCC(C)O (stereo not shown) [2-Decanol] | responded to a lesser extent |  | 
2 | CCCCCCC(C)=O [2-Octanone] | responded to a lesser extent | responded | 
3 | CC/C=C\CCC[C@H](C)O [(2S,6Z)-6-Nonen-2-ol] | responded most strongly |  | Attraction of E. semipurpurella [3]: attractive to males; Response of EsemOR5-expressing cells in screening ([2]; induced cells, listed as (2 S, 6Z)-6-nonen-2-ol): activated the OR; EC50 [1]: 560 nM
4 | CCCCC[C@H](C)O [(S)-Heptan-2-ol] | less so; also recorded: responded to some extent |  | 
5 | CCCCCCC[C@H](C)O [(S)-Nonan-2-ol] | less so | Weaker responses | 
6 | CC/C=C\CCOC(C)=O [(Z)-3-Hexenyl acetate] | responded to a lesser extent | responded | 
7 | CC/C=C\CCCC(C)=O [(Z)-6-Nonen-2-one] | less so; also recorded: responded to some extent | responded most strongly | Effect on male sex pheromone attraction ([3]; E. semipurpurella): antagonize male sex pheromone attraction; Behavioural effect in E. sangii [4]: antagonist; EC50 [2]: 430 nM
8 | CCCCCCOC(C)=O [Hexyl acetate] |  | responded | 
9 | CCc1ccc(NC(=O)CSc2nnc(-c3cccnc3)n2CC)cc1 [VUAA1] |  |  | Response to Orco agonist (positive control) ([5]; EsemOrco + EsemOR1 cell line, 50 μM, induced cells): elicited responses in induced cells; Response to Orco agonist (positive control) ([2]; EsemOrco + EsemOR5 cell line, 50 μM, induced cells): elicited responses in induced cells; Response to Orco agonist (positive control) ([1]; EsemOrco + EsemOR3 cell line, 50 μM, induced cells): elicited responses in induced cells; Response to Orco agonist (positive control) [6]: elicited responses in induced cells; Response to Orco agonist (positive control) [7]: elicited responses in induced cells
10 | C=C1CC/C=C(\C)CC[C@@H]2[C@@H]1CC2(C)C [β-caryophyllene, β-Caryophyllene] |  |  | EC50 [5]: 2430 nM; Response of EsemOR1-expressing cells in screening ([5]; induced cells, compounds screened at 30 µM): responded

Continued, in another order:

Row | Response of EsemOR3-expressing cells in screening ([1]; induced cells) | Response of EsemOR5-expressing cells in screening ([2]; induced cells) | SMILES | further results
11 | responded to a lesser extent | responded | CCCCCCC(C)O (stereo not shown) [2-Octanol] | 
12 | responded to a lesser extent |  | CCCCCC(O)CC (stereo not shown) [3-Octanol] | 
13 | less so | Weaker responses | CC/C=C\CCC[C@@H](C)O [(2R, 6Z)-6-nonen-2-ol, (2R,6Z)-6-Nonen-2-ol] | Attraction of E. semipurpurella [3]: attractive to males
14 |  | responded | CCC/C=C/COC(C)=O [(E)-2-Hexenyl acetate] | 
15 | responded to a lesser extent |  | CC(C)=CCC[C@@H](C)O [(R)-6-methyl-5-hepten-2-ol, (R)-6-Methyl-5-hepten-2-ol] | 
16 | less so; also recorded: more weakly | Weaker responses | CCCCCCCC(C)=O [Nonan-2-one] | Effect on pheromone attraction ([3]; E. semipurpurella, low concentration, ref Larsson etal. (2002)): increases pheromone attraction; Effect on male sex pheromone attraction ([3]; E. semipurpurella): antagonize male sex pheromone attraction

From PMC5850608 (Molecular Biology and Evolution, 2017)
